Data taken from paper PMC8542566 (Cell chemical biology, 2021).

How the values were obtained:
[1] = test system: TgPPT1; assay: Inhibition of recombinant TgPPT1, turnover of 4MU-octanoate; assay type: biochemical, Toxoplasma gondii; conditions: recombinant enzyme, 4MU-octanoate substrate; result in words
Summary of the method: (§1)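 Purified full-length N-terminal His6 enzyme from E. coli, 50 nM final, with 10 μM test compound in 20 mM HEPES, 150 mM NaCl, 10 mM CHAPS, pH 7.4, at 37°C. 4MU-octanoate hydrolysis followed by fluorescence. Initial rates taken from a linear fit, in triplicate, normalized to DMSO control and expressed as percent inhibition.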

[2] = test system: TgASH4; assay: Gel-based competitive FP-TAMRA labeling of recombinant TgASH4; assay type: binding, Toxoplasma gondii; conditions: recombinant enzyme, gel-based FP-TAMRA competition; result in words
Summary of the method: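 Full-length N-terminal His6 enzyme, expressed in E. coli BL21-CodonPlus(DE3)-RIL (0.5 mM IPTG, 16 h, 19°C) and purified. 300 ng enzyme pre-incubated with DMSO or test compound (10 μM) for 30 min on ice, then labeled with FP-TAMRA for 30 min at 37°C. Quenched in reducing SDS buffer, resolved by SDS-PAGE, fluorescence-scanned (532 nm laser, 610 nm filter). Residual labeling expressed as percent inhibition versus DMSO.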

[3] = test system: TgASH3; assay: Inhibition of recombinant TgASH3, turnover of 4MU-octanoate; assay type: biochemical, Toxoplasma gondii; conditions: recombinant enzyme, 4MU-octanoate substrate; result in words
Summary of the method: as §1

[4] = test system: TgASH2; assay: Inhibition of recombinant TgASH2, turnover of 4MU-octanoate; assay type: biochemical, Toxoplasma gondii; conditions: recombinant enzyme, 4MU-octanoate substrate; result in words
Summary of the method: as §1

[5] = test system: T. gondii tachyzoites in HFFs; assay: Rosette formation assay; assay type: cell-based, Toxoplasma gondii; conditions: 10 μM dose, wild-type parasites in HFFs, 24 h
Summary of the method: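 Freshly egressed wild-type tachyzoites pre-treated with DMSO or 10 μM test compound were grown 24 h on confluent HFF coverslips (DMEM, 10% serum complex, 37°C, 5% CO2). Cells were PFA-fixed, Triton-permeabilized, BSA-blocked, stained with anti-Toxo-FITC (1:1000, overnight, 4°C), DAPI-mounted and imaged by confocal microscopy.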

Row | Structure (SMILES) | inhibitory activity against recombinant TgPPT1 [1] | inhibition of TgASH4 [2] | inhibition of TgASH3 [3] | inhibition of TgASH2 [4] | rosette formation inside the host cell [5]
1 | O=C(O)c1cccc(NC(=S)Nc2ccc3c(Cl)c(OCCBr)oc(=O)c3c2)c1 [JCP342] | significant inhibitory activity |  |  |  | 
2 | O=c1oc(OCCBr)c(Cl)c2ccc(NC(=S)Nc3ccccc3)cc12 [JCP343] | virtually no activity | potent inhibitors | potent inhibitors | potent inhibitors | 
3 | CCCCCCCCCCC[C@@H](C[C@@H]1OC(=O)[C@H]1CCCCCC)OC(=O)[C@H](CC(C)C)NC=O [Orlistat] |  |  |  |  | disordered rosettes
